# Ecoli WT growth = blocks growth of wild type E. coli BW25113 | E. coli BW25113 growth inhibition, OD600 | inhibition, % at 10 µM | 0.05% of 20,000 active; in the data active = inhibition above about 40%;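 also: bacteria exposed to compound for 20 hours at 37 °C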
#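 System: bacterial strain in a whole-cell growth screen; medium: LB broth with 50 µg/mL kanamycin; detection: absorbance at 615 nm; schedule: 20 h exposure, 37 °C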
# Starred values were filed as active, the others as inactive. A selection follows.
SMILES,Ecoli WT growth
COc1ccc(-c2c3c(=O)n(C)c(=O)n(C)c3cn2C2CCCCC2)cc1,-19
COc1ccc(CCN(C)CCCC(C#N)(c2ccc(OC)c(OC)c2)C(C)C)cc1OC (stereo not drawn),-2
O=C1CC(N2CCC(c3nc4ccccc4o3)CC2)C(=O)N1c1ccc(Cl)cc1 (stereo not drawn),-16
O=C(c1cnn2c(C(F)(F)F)cc(-c3ccco3)nc12)N1CCc2ccccc2C1,3
CCCC(C)C(=O)Nc1ccc(C(N)=O)cc1 (stereo not drawn),5
CCN(CC(=O)NC)S(=O)(=O)c1ccc(Br)cc1,-13
COc1cc(C(=O)Nc2nnc(-c3sccc3C)s2)cc(OC)c1OC,-17
CCCCCC(=O)N1CC2(CC)CN(C(=O)CCCCC)CC(CC)(C1)C2=O,12

# Screening data from PubChem.
